# From PubChem
# rRNA inh HTS – selective bacterial rRNA inhibition in E. coli; E. coli WT GFP vs humanized-ribosome RFP mutants, fluorescence, 24 h; hits give low values; DMSO median 0, no signal -100; GFP signal change (wild-type ribosome), % (test concentration not listed); actives 1.6% (n = 350,000);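 active = significant combined selectivity score with lowered wild-type GFP, culture density cut under 30%, mutant RFP and density less affected; inactive = any of these conditions unmet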
# miR122 inh – blocks miR-122 activity in Huh7 sensor cells. Huh7 miR-122 Renilla luciferase sensor, 48 h; neutral wells = 0, positive control = 100. activation (reporter increase), % at 12.5 µM. actives 0.3% (n = 340,000);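 active = mean replicate activation score at least 90 and every replicate individually at or above 90; inconclusive = only one of the two criteria met; inactive = neither criterion met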;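 also: higher luciferase means less miR-122 activity so hits act as miR-122 inhibitors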
# E-sel inducer – induces E-selectin expression in human endothelial cells. HUVEC E-selectin immunofluorescence imaging; normalized: neutral wells 0, TNF-alpha wells 100. actives 0.37% (n = 260,000). AID 686992. activation, % at 7.58 µM;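 active = mean E-selectin-positive cell signal at least 10% of the positive control, reached in at least 60% of replicates, without over 20% cell loss; inconclusive = no rule given, readout overlaps actives, possibly toxicity-flagged; inactive = the rest, including those meeting only one limit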
# Target sequence (P16581 whole entry, looked up): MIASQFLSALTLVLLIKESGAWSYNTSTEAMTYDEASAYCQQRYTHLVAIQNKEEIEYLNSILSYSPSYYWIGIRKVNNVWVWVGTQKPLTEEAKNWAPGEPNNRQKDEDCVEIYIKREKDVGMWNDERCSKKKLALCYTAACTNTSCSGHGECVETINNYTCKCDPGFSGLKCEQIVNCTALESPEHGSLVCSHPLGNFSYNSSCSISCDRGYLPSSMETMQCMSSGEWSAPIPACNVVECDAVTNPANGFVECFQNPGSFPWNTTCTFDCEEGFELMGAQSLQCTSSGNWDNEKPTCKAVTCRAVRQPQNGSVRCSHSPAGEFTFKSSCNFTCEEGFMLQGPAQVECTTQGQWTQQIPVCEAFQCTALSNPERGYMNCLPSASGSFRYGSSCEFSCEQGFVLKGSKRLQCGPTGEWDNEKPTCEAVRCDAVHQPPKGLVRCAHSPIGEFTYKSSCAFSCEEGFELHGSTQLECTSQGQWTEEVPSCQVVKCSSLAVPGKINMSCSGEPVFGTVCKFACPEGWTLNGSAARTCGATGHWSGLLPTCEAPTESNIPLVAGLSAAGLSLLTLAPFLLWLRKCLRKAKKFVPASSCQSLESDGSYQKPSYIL
#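 Material: HUVEC primary endothelial cells; Amount: 3,000 cells per well; Dosing: single concentration; Medium: EGM-2 growth medium on 0.1% gelatin-coated wells; Read-out basis: percent E-selectin-positive cells; Signal: immunofluorescence imaging; Control set: TNF-alpha, DMSO.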
# DENV2 CPE – DENV2-induced cell death inhibition; DENV2-infected cells, cytopathic effect rescue, plate reader; CPE inhibition, % at 9.99 µM; actives 1.7% (n = 350,000); AID 651640; in the data active = CPE inhibition above about 20%, passing the limit was not always enough; inconclusive = no clear call, values can overlap the other calls; tested in BHK-21 cells;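 also: 0% = median of neutral control wells and 100% = median of positive control wells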
# Cneo AK release – causes C. neoformans cell lysis | lysis activity, % at 15 µM | actives 0.2% (n = 360,000) | adenylate kinase release luminescence, 4 h; normalised: neutral wells 0, clomiphene wells 100 | AID 651654;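 active = mean lysis activity across replicates of at least 80%, whatever share of replicates individually reach that level; inactive = mean lysis activity below 80%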
#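 Assay system: Cryptococcus neoformans yeast cells / Dosing: single-point compound dose / Timing: 4 h at 37 °C static, read 1 h later / Measured by: luminescence of released adenylate kinase using an AK detection reagent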
# * = called active by the depositor; ? = inconclusive; · = no result given; ! = not confirmed by another sample; [ ] = remark or other dose. Sampled rows, rich in hits. Any-hit rate of the full collection: about 3.1%.
SMILES,rRNA inh HTS,miR122 inh,E-sel inducer,DENV2 CPE,Cneo AK release
Cc1cc(C)cc(NS(=O)(=O)c2ccc(NC(=S)NC(=O)c3ccc(Br)o3)cc2)c1,·,98*,·,·,1
C[C@H]1CN([C@@H](C)CO)S(=O)(=O)c2ccc(-c3ccncc3)cc2O[C@@H]1CN(C)C(=O)C1CCCCC1,-11,21[16.7 µM],0,·,·
COC(=O)c1sc(=S)n(Cc2ccccc2)c1C,-24*,4,·,-1,-2
C[C@@H]1CN([C@H](C)CO)S(=O)(=O)c2ccc(C#Cc3ccc(F)cc3)cc2O[C@H]1CN(C)C(=O)NC1CCCC1,-3,15[16.7 µM],1,-13,82*
Cc1noc(C)c1S(=O)(=O)Nc1ccc2c(c1)C(=O)N([C@H](C)CO)C[C@@H](C)[C@H](CN(C)S(=O)(=O)c1ccccc1)O2,-2,-3[16.7 µM],0,7,-1
C[C@@H]1CN([C@@H](C)CO)C(=O)c2cc(NC(=O)Nc3ccccc3)ccc2O[C@@H]1CN(C)S(=O)(=O)c1ccc(Cl)cc1,-1,41[16.7 µM],3,20,-2
O=S(=O)(c1cccs1)N1CCCCN2[C@H](CO)[C@H](c3ccc(C4=CCCCC4)cc3)[C@@H]2C1,·,-23[16.7 µM],·,-8,1
CC(C)C(C(=O)NC1CCCC1)N1CCN(c2ncccc2C#N)CC1 (stereo not drawn),11,·,0,3,·
CC(C)(C)c1csc(NC(=O)Cc2cccs2)n1,-23*,·,·,-2,·
COC(=O)N/N=C/c1cc(Cl)c(OCc2ccccc2F)c(OC)c1,-16*,·,·,9,-1
Cc1ccccc1CN1C(=O)CN(S(C)(=O)=O)CC1(C)C(=O)NCc1ccccc1 (stereo not drawn),·,·,0,22*,·
NNC(=O)c1[nH]c2ccc(Br)cc2c1-c1ccccc1,-26*,·,1,-7,·
COc1ccc(Cl)cc1NC(=O)CN(C)CC(=O)Nc1cccc(S(=O)(=O)N2CCCC2)c1,-5,3,·,-6,-8
C[C@H](CO)N1C[C@H](C)[C@H](CN(C)S(=O)(=O)c2ccc(F)cc2)Oc2cc(C#Cc3ccc(F)cc3)ccc2S1(=O)=O,-1,-4[16.7 µM],0,-1,-1
COc1ccc(/C=N/NC(=O)c2cccnc2)cc1CN1CCCc2ccccc21,-28*,·,·,0,·
CC(C)NC(=O)Nc1ccc2c(c1)C(=O)N([C@H](C)CO)C[C@H](C)[C@@H](CN(C)C(=O)c1ccccc1)OCCCC[C@H](C)O2,4,4[16.7 µM],0,48*,2
CCOC(=O)CC1(C)Sc2ccccc2N1S(=O)(=O)c1ccc(C)cc1 (stereo not drawn),-5,·,1,63*,·
CCOC(=O)N1CCN(C(=O)COc2cccc3c2CCN(Cc2cccc(C)c2)C3=O)CC1,-25*,-3,0,1,·
CN1CCCCN2[C@H](CO)[C@H](c3ccc(C4=CCCC4)cc3)[C@H]2C1,3,2[16.7 µM],0,29*,4
COCC(=O)N1CC2(C1)[C@@H](c1ccc(-c3cccc(F)c3)cc1)[C@H](CO)N2C(=O)COC,1,·,0,-11,·
COc1ccc(S(=O)(=O)N2CCC(C(=O)NCCC(=O)NCc3ccncc3)CC2)cc1,6,-5,·,-2,-4
C[C@@H]1CCCCO[C@H](CN(C)CC2CC2)[C@H](C)CN([C@H](C)CO)C(=O)c2cc(NC(=O)C3CCCCC3)ccc2O1,2,-6[16.7 µM],0,-3,3
COc1cccc(/C=N/NC(=O)c2cc(-c3cccn3C)n[nH]2)c1,-24*,1,·,·,-1
Cc1noc(C)c1NC(=O)Nc1ccc2c(c1)CC(=O)N([C@@H](C)CO)C[C@@H](C)[C@H](CN(C)Cc1ccc(Cl)c(Cl)c1)O2,-3,-3[16.7 µM],-2,3,1
COc1ccc(NC(=O)[C@@H]2CC=C[C@@H]3CCN(Cc4ccccc4)C(=O)[C@@H]32)cc1,-4,5,0,25*,0
SMILES,rRNA inh HTS,miR122 inh,E-sel inducer,DENV2 CPE,Cneo AK release
CC=Cc1ccc2n(c1=O)C[C@H]1[C@H](CO)[C@@H](C(=O)NCCC)[C@@H]2N1CC1CCCC1 (mixture of isomers),-4,·,0,-2,-1
CC(C)c1csc2nc3n(c(=O)c12)CCCCC3,-33*,-6,-2,-1,1
Cc1noc(C)c1NC(=O)N(C)C[C@@H]1Oc2ccc(NC(=O)NC(C)C)cc2CC(=O)N([C@@H](C)CO)C[C@@H]1C,·,40[16.7 µM],·,-4,106*
Cc1ccc(-c2cn(-c3ccc(OC(F)F)cc3)c3[n+]2CCCCC3)cc1,-36*,11,0,-7,1
O[C@@H]1CN(Cc2cccs2)[C@@H](c2ccccc2)C[C@H]1n1cc(C2CC2)nn1,2,-2,0,?,-2
Cc1nc(CCNC(=O)CC2C(=O)NCCN2CC(C)C)nc2c1CCC2 (stereo not drawn),9,5,0,44*,4
C[C@@H]1CN([C@@H](C)CO)C(=O)CCCn2cc(nn2)CO[C@H]1CN(C)C(=O)Nc1cccc2ccccc12,0,-10[16.7 µM],0,91*!,-3
O=C(Cc1ccccc1)Nc1ccccc1N1CCN(c2ccccc2)CC1,-23*,·,·,7,2
CCCCCCOc1ccc(C(CC(N)=O)C(=O)O)cc1 (stereo not drawn),7,-3,80*,8,-1
CCOC(=O)N1CCN(c2c(N3CCN(c4ccc(OC)cc4)CC3)c(=O)c2=O)CC1,6,-1,-1,-3,-1
COC(C(=O)Nc1ccnn1C1CCN(Cc2ccc(C)s2)CC1)c1ccccc1 (stereo not drawn),-1,·,·,5,-1
O=c1c2c(-c3ccc(Cl)cc3)csc2nc2n1CCC2,·,-4,·,·,2
COc1ccc(NC(=O)N(C)C[C@H]2Oc3c(NC(=O)c4nc5ccccc5s4)cccc3C(=O)N([C@@H](C)CO)C[C@H]2C)cc1,-2,-4[16.7 µM],0,32*!,-1
Cc1cc(=O)oc2c3c(cc(OCC(=O)N[C@@H](C)C(=O)O)c12)OC(C)(C)CC3,2,5,0,8,3
O=S(=O)(NN=Cc1cccc(Cl)c1)c1ccccc1,0,·,0,28*,·
CCS(=O)(=O)N1CCCCN2[C@H](CO)[C@H](c3ccc(C#Cc4ccccn4)cc3)[C@@H]2C1,1,10[16.7 µM],0,-1,3
O=C(Nc1ccc(Cl)cc1)N(CCCN1CCOCC1)Cc1cccs1,-13,2,0,26*,0
COc1ccccc1CN1CC[C@H]2[C@H](CO)Nc3ccc(C#Cc4ccccc4)cc3[C@H]21,-55,-10[16.7 µM],0,-33,115*
COc1ccc(NC(=O)Nc2ccc3c(c2)CC(=O)N([C@H](C)CO)C[C@H](C)[C@H](CN(C)S(=O)(=O)c2ccc(Cl)cc2)O3)cc1,-3,27[16.7 µM],-3,-4,·
O=C(NCc1cccs1)c1cccc(Nc2nc3ccc(Br)cc3[nH]2)c1,-54,2,·,22*,1
O=C(NC(=S)NCc1ccco1)c1ccc([N+](=O)[O-])cc1,-5.5*,·,0,1,·
